Data set [1] has as its system Vero. The data set can be described thus: Cytotoxicity against African green monkey Vero cells at 15 to 20 uM after 72 hrs by Alamar Blue assay. It counts as cell-based. The settings on record: chlorocebus sabaeus. Put shortly: (§1)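 Vero cells treated 72 h at 35 °C, 7% CO2, in quadruplicate wells, with untreated host-cell and DMSO toxicity controls. Alamar Blue was added at 10% of culture volume for 6 h at 35 °C, and absorbance read at 570 and 600 nm. Cytotoxicity was also scored by cell detachment under optical microscopy. Three biological replicates of 4 technical replicates each.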

The nature of data set [2]: Cytotoxicity against African green monkey Vero cells after 72 hrs by Alamar Blue assay. The format is cell-based. The conditions noted are these: chlorocebus sabaeus, read-out: ED50. Put shortly: as §1
Data set [3] deals with Trypanosoma cruzi. As to the kind of experiment: Antitrypanosomal activity against tdTomato red expressing Trypanosoma cruzi CL amastigotes infected in gamma-irradiated African green monkey Vero cells after 72 hrs by fluorescence assay. It counts as functional. The conditions noted are these: light or radiation study, read-out: ED50 (the source's name). Put shortly: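 Gamma-irradiated (2,000 Rads) Vero cells, 3.4 × 10^4/well in RPMI with 10% FBS, held overnight at 35 °C, 7% CO2. Infected 5 h with 3.4 × 10^5 tdTomato CL trypomastigotes/well, then washed. Compounds were serially diluted 1.56–25 µM in quadruplicate, with benznidazole reference at 0.39–6.25 µM. Fluorescence read 72 h post-infection. ED50 by non-linear regression, mean ± S.D. of 3 biological replicates.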

The test system of data set [4] is Trypanosoma cruzi. The data set can be described thus: Antitrypanosomal activity against tdTomato red expressing Trypanosoma cruzi CL amastigotes infected in gamma-irradiated African green monkey Vero cells assessed as inhibition of parasite growth at 1 uM after 72 hrs by fluorescence assay relative to untreated control. It counts as functional. The conditions noted are these: light or radiation study, read-out: GI.

For data set [5], the system named is Trypanosoma cruzi. The data set can be described thus: Antitrypanosomal activity against tdTomato red expressing Trypanosoma cruzi CL amastigotes infected in gamma-irradiated African green monkey Vero cells assessed as inhibition of parasite growth at 10 uM after 72 hrs by fluorescence assay relative to untreated control. The format is functional. The settings on record: light or radiation study, read-out: GI.

For data set [6], the system named is Trypanosoma cruzi. As to the kind of experiment: Antitrypanosomal activity against tdTomato red expressing Trypanosoma cruzi CL amastigotes infected in gamma-irradiated African green monkey Vero cells assessed as inhibition of parasite growth at 6 uM after 72 hrs by fluorescence assay relative to untreated control. It counts as functional, organism-based.
Data set [7] relates to Vero. The data set can be described thus: Cytotoxicity against African green monkey Vero cells at 20 uM after 72 hrs by Alamar Blue assay. The conditions noted are these: chlorocebus sabaeus. The format is cell-based. Put shortly:
as §1

Active and inactive are the calls of the source. The calls are words filed in the database; no cut-off is given here. Where only a bound is given, the exact number is not on record here.

This is an account of results in ChEMBL document CHEMBL4480427, “Further insights of selenium-containing analogues of WC-9 against Trypanosoma cruzi” (Bioorg Med Chem, 2019).

As to `N#C[Se]CCOc1ccc([N+](=O)[O-])cc1`, in the data set with Vero [1], the Activity entry is recorded as “Toxic”. For `FC(F)(F)SCCOc1cccc(Oc2ccccc2)c1`, the CC50 at 72 h in data set [2] was greater than 20 µM. Also, in the data set with Trypanosoma cruzi [3], the EC50 is greater than 10 µM.

On to `FC(F)(F)[Se]CCOc1ccc(Oc2ccccc2)cc1`, for which the CC50 at 72 h in data set [2] is greater than 20 µM. In addition, the inhibition of growth at 1 µM with Trypanosoma cruzi [4] amounted to 6.7%. Also, in the data set on Trypanosoma cruzi [3], the EC50 was greater than 1 µM.

On to `N#C[Se]CCOc1ccccc1Oc1ccccc1`, for which, in data set [2], the CC50 at 72 h was greater than 20 µM. The inhibition of growth at 10 µM in the data set with Trypanosoma cruzi [5] came to 33%. As to `O=C(Cn1ccnc1[N+](=O)[O-])NCc1ccccc1` [BENZNIDAZOLE], in data set [2], the CC50 at 72 h is greater than 10 µM. As to `N#C[Se]CC1Cc2ccc(Oc3ccccc3)cc2O1` (racemic), in data set [2], the CC50 at 72 h is greater than 20 µM. Also, in the data set on Trypanosoma cruzi [3], the EC50 came out at 0.0939 µM. Consider `N#CCCCOc1ccc(Oc2ccccc2)cc1`, for which, in data set [2], the CC50 at 72 h is greater than 20 µM. In the case of `FC(F)(F)[Se]CCOc1cccc(Oc2ccccc2)c1`, the CC50 at 72 h in data set [2] was greater than 20 µM. The inhibition of growth at 1 µM in the data set on Trypanosoma cruzi [4] is 30.9%. For the compound `COc1ccc(OCC[Se]C#N)cc1`, in the data set on Trypanosoma cruzi [6], the “growth inhibition (GI)” value was “inactive”. Further, the Activity result in the data set with Vero [1] is given as “Toxic”. Take `N#CCCOc1ccc(Oc2ccccc2)cc1`: the CC50 at 72 h in data set [2] is greater than 20 µM. With `N#CSCCOc1ccccc1Oc1ccccc1`, the CC50 at 72 h in data set [2] is greater than 20 µM. Further, the inhibition of growth at 10 µM in the data set on Trypanosoma cruzi [5] came to 33%.

On to `N#C[Se]CCOc1ccccc1`, for which the Activity entry in the data set on Vero [7] is given as “Toxic”. With `FC(F)(F)SCCOc1ccc(Oc2ccccc2)cc1`, in data set [2], the CC50 at 72 h is greater than 20 µM. Also, the inhibition of growth at 10 µM with Trypanosoma cruzi [5] amounted to 12%.
